Measured values gathered from unrelated publications.
Lines come from different studies, so protocols differ. Values after ≈ are worked out from the molar mass of the structure shown.

| SMILES | target or system | test | test system | setting | quantity | value |
| --- | --- | --- | --- | --- | --- | --- |
| O=c1c2ccccc2[se]n1-c1ccccc1 | Enterovirus A | viral replication | Vero, EV71 | 48 h | IC50 | 7100 nM |
| N=C(CC(O)c1cc2c(F)cc(F)cc2c2cc(C(F)(F)F)ccc12)Nc1ccc(F)c(F)c1 (stereo not shown) | Plasmodium knowlesi | parasite growth, SYBR Green | – | – | IC50 | 2.4 nM |
| NC(=O)c1nc(F)c[nH]c1=O | Influenza A virus | viral replication, inhibitor | H1N1 PR/8 | – | EC50 | 1320 nM |
| N=C(CC(O)c1cc2c(F)cc(F)cc2c2cc(C(F)(F)F)ccc12)Nc1ccc(Br)cc1 (stereo not shown) | Plasmodium knowlesi | parasite growth, SYBR Green | – | – | IC50 | 3.3 nM |
| COC(=O)OCOc1c2n(ccc1=O)N([C@@H]1c3ccccc3SCc3c1ccc(F)c3F)[C@@H]1COCCN1C2=O | Influenza A virus | viral replication, inhibitor | MDCK, H1N1 WSN | – | EC50 | 0.946 nM |
| O=c1[nH]c(=O)n([C@H]2C[C@H](O)[C@@H](CO)O2)cc1F | Influenza A virus | viral replication, inhibitor, ELISA | MDCK, H1N1 | 24 h | IC50 | 30200 nM |
| O=C1c2ccccc2-c2c3c(cc4ccnc1c24)OCO3 | HuCC-A1 | cell growth or viability, MTT | – | 75 h | IC50 | 10000 nM |
| N.N.[Cl][Pt][Cl] | SU-DHL-8 | cell growth or viability, ATP luminescence | – | 72 h | IC50 | 940 nM |
| CC1=CC(=O)c2c(O)cccc2C1=O | HuCC-A1 | cell growth or viability, MTT | – | – | IC50 | 10800 nM |
| Nc1ccn([C@@H]2O[C@H](CO)[C@@H](O)C2(F)F)c(=O)n1 | Influenza A virus | viral replication, inhibitor, ELISA | MDCK, H1N1 | 24 h | IC50 | 640 nM |
| CC(=O)NC[C@H]1CN(c2ccc(N3CCOCC3)c(F)c2)C(=O)O1 | Enterococcus | microbial growth, broth dilution | VRE | – | MIC | 2 µg/mL (≈ 5.93 µM) |
| CC(C)C(=O)OC[C@H]1O[C@@H](n2ccc(NO)nc2=O)[C@H](O)[C@@H]1O | Influenza A virus | viral replication, inhibitor, ELISA | MDCK, H1N1 | 24 h | IC50 | 28300 nM |
| CC[C@H](C)C[C@H](C)CCCCCCCCC(=O)N[C@H]1C[C@@H](O)[C@@H](NCCN)NC(=O)[C@@H]2[C@@H](O)CCN2C(=O)[C@H]([C@H](O)CCN)NC(=O)[C@H]([C@H](O)[C@@H](O)c2ccc(O)cc2)NC(=O)[C@@H]2C[C@@H](O)CN2C(=O)[C@H]([C@@H](C)O)NC1=O | Pichia kudriavzevii | microbial growth, broth dilution | ATCC14243 | 48 h | MIC | 4 µg/mL (≈ 3.66 µM) |
